MT1-MMP act inh: inhibitors of human MT1-MMP activation. HT1080 RFP-PRO-GFP cells, GFP/RFP ratio fluorescence, overnight; percent of plate control window, DMSO zero. GFP/RFP ratio change, % at 20 µM. 360,000 tested, 0.061% active. AID 651647;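 active = GFP/RFP ratio change of at least 30% with cell ATP level not reduced by more than half and red fluorescence within 50% of control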
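Assay system – RFP-PRO-GFP reporter HT1080 cells · Compound dosing – single dose of 20 µM compound, 1% DMSO final · Incubation – overnight compound exposure at 37 °C · Measure – GFP/RFP fluorescence ratio · Benchmarks – DMSO wells and RFP-L50D-GFP cells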
KLK7 zymogen act: activates the human kallikrein-7 zymogen. purified proKLK7, EDANS-DABCYL substrate fluorescence; 100% is mature enzyme control, 0% vehicle. activation, % at 7 µM. 370,000 tested, 0.9% active. AID 652039;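 active = activation above the mean of all tested compounds plus 3 SD, computed per campaign excluding outliers beyond control limits, cut at about 13% in these data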
Neddyl block: blocks human cullin neddylation | 360,000 tested, 0.58% active | AID 651699 | calls only at 25 µM | TR-FRET cullin neddylation, biochemical; in the data active = inhibition above about 36%
SKN-1 inh: inhibitors of C. elegans SKN-1. C. elegans VP596 Pgst-4::GFP/RFP ratio, acrylamide-induced, 24 h. inhibition, % at 21.8 µM. 360,000 tested, 0.49% active;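 active = interference check ratio from 0.5 to 1.5 plus GFP to RFP signal ratio inhibition reaching or exceeding a fixed threshold, cut at about 30% in these data, passing the limit was not always enough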
Tn7 DDE FP: inhibitors of Tn7 peptide binding to human fibrin DD(E) | 370,000 tested, 0.13% active | FP displacement of FITC-Tn7 peptide from fibrin DD(E); 0% = median of compound wells per plate | inhibition, % at 8.3 µM | P02675;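 active = inhibition above the mean of compounds falling within the control limits plus 3 SD of them, cut at about 14% in these data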;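 note: 0% = plate median of compound wells and 100% = 10 µM Aha-Tn7 peptide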
Target sequence (P02675 whole entry, looked up): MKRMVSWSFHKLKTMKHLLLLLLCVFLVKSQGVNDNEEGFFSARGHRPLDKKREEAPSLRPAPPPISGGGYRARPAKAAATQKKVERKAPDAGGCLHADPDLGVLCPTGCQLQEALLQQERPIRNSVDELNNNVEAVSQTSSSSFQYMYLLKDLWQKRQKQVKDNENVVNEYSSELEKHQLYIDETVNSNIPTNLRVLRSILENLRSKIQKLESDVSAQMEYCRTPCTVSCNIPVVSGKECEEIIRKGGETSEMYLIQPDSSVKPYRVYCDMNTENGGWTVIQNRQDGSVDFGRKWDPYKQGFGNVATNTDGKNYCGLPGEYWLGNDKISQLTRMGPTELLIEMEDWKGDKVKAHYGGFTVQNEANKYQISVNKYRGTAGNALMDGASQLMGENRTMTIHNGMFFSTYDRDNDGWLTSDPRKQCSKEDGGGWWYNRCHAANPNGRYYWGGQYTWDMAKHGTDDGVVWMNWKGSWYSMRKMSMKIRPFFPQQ
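Also added: labelled Tn7 tracer, 0.1 µM; Assay system: human fibrin DD(E) protein; Amount: 2 µM fibrin DD(E); Schedule: 10 min compound pre-incubation, 3 h probe incubation at room temperature; Repeats: one replicate per compound; Read-out basis: percent inhibition; Measured by: fluorescence polarization of the labelled Tn7 tracer.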
DDE Tn6 FP inh: disrupts Tn6 cyclic peptide binding to fibrin D-Dimer-E complex; P02675; Fibrin DD(E) TRITC-Tn6 fluorescence polarization displacement; inhibition, % at 8.3 µM; 370,000 tested, 0.21% active; AID 720509;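 active = inhibition above a per-campaign cutoff: mean of compounds within control limits plus 3 SD, cut at about 15% in these data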;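 note: 0% = median of all compound wells on the plate and 100% = blocking peptide control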
KLK7 act conf: confirmation of human kallikrein-7 zymogen activators. purified proKLK7, EDANS-DABCYL substrate fluorescence; scaled: vehicle 0, mature enzyme 100. 3,200 tested, 68% active. activation, % at 7 µM. shares compounds with KLK7 zymogen act;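 active = activation, as change over the incubation, above the mean of all tested compounds plus 3 SD, cut at about 13% in these data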
EDANS-DABCYL int: fluorescence interference counter-screen for KLK7 activators; activation, % at 7 µM; AID 686952; EDANS-DABCYL substrate fluorescence interference, no enzyme, 4 h; solvent 0%, active enzyme control 100%; shares compounds with KLK7 zymogen act; 3,200 tested, 80% active;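 active = activation above the all-compound mean plus 3 SD, ignoring values outside control-based bounds, cut at about 4.8% in these data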;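 note: value is the 4 h activation minus the activation read at time zero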
K7 EDANS ctr: EDANS fluorescence interference in dose response, no enzyme | shares compounds with KLK7 zymogen act | EDANS-DABCYL peptide fluorescence interference | EC50, µM | 250 tested, 20% active | AID 720493;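 active = compounds that raise the fluorescence signal in this interference counterscreen, with EC50 at or below 10 µM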;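 note: intact quenched peptide substrate alone read at 355 nm excitation and 520 nm emission; signal is fluorescence gain from T0 to T4 after four hours at room temperature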
Active calls of the source: *; i = inactive; x = no result given; + = active, no number. Only some compounds are listed: those with a hit (about 2.2% of all), similar ones and a draw of the others.

SMILES	MT1-MMP act inh	KLK7 zymogen act	Neddyl block	SKN-1 inh	Tn7 DDE FP	DDE Tn6 FP inh	KLK7 act conf	EDANS-DABCYL int	others
N#Cc1c(N2CCOCC2)nc(N)c2c(N)nc3c(c12)CC(CCl)O3 (stereo not drawn)	-2	73*	x	-4	5	5	76*	19*	K7 EDANS ctr=>70
CCOc1ccc(-c2cc(C(=O)NCCCN3CCN(CC)CC3)c3ccccc3n2)cc1	4	57*	x	-9	3	-2	-17	-20
Fc1cc2[nH]cnc2cc1Cl	4	0	i	6	2	0	x	x
CN(C)c1ccc(-c2cccc3nccn23)cc1	9	40*	x	14	0	-5	70*	60*	K7 EDANS ctr=>70
CCO/C(C)=N/Oc1cnc2ccccc2c1	2	1	i	3	5	7	x	x
Cc1cc(C)c2oc(=O)cc(CN3CCOCC3)c2c1	2	1	i	-2	-2	-3	x	x
Clc1cccc(-c2cccc3nccn23)c1	4	8	x	7	-7	4	x	x
CCc1ccc(C(=O)N2CCN(c3ccc(NC(=O)c4ccco4)cc3)CC2)cc1	2	0	i	12	-3	2	x	x
COc1ccc2nc3sc(C(=O)NCCN4CCc5ccccc5C4)cc3cc2c1	9	-3	i	0	5	5	x	x
Cc1ccc(NC(=S)NC(=O)c2cncc(Br)c2)c(C)c1	-6	0	i	4	0	2	x	x
Cc1[nH]c2ccccc2c1/C=C(\C#N)S(=O)(=O)c1ccccc1	4	14*	i	17	7	4	-2	-5
Cc1ccc(C#N)c(SCC(=O)Nc2nccs2)n1	5	130*	i	11	0	-3	209*	182*
COc1cc(/C=N\NC(=O)c2ccc(Cn3nc([N+](=O)[O-])c(Cl)c3C)o2)ccc1O	1	0	i	17	-3	0	x	x
COc1ccccc1CNC(=O)CSc1nnc2ccc(-c3cccnc3)nn12	7	0	i	3	-2	9	x	x
Cc1ccc2nc(-c3ccc(SCC(=O)Nc4nc(C)cs4)nc3)[nH]c2c1	7	1	i	21	5	6	x	x
Cc1cc(NCCO)c2cc(O)ccc2n1	6	81*	x	15	-1	2	64*	69*
CCOC(=O)C1=C(c2ccccc2)Nc2ncnn2C1c1cc(OC)ccc1OC (stereo not drawn)	6	0	i	27	11	3	x	x
CNc1cncc(-c2ccc(F)c(F)c2)n1	-2	37*	x	0	-6	0	16*	25*
N#Cc1c(N)n(-c2ccc(C(=O)O)cc2)c2nc3ccccc3nc12	-11	69*	x	1	9	9	79*	79*
Cc1cc(C)c2cc3c(N)c(C(=O)N4CCOCC4)sc3nc2c1	0	19*	i	-10	2	-9	-9	-8
Cc1c(CC(=O)N2CCN(C(=O)C3COc4ccccc4O3)CC2)c(=O)oc2c(C)c(O)ccc12 (stereo not drawn)	0	39*	x	0	-8	5	70*	70*
Cc1cccc(NC(=O)NC(=O)c2ccccc2)n1	1	0	i	3	-1	-3	x	x
COC(=O)c1cc(N2CCN(C)CC2)nc2ccccc12	-35	61*	x	-6	11	2	15*	13*
Nc1c(N(CCC2=CCCCC2)C(=O)COc2ccc([N+](=O)[O-])cc2)c(=O)[nH]c(=O)n1Cc1ccccc1	-8	0	i	17	1	0	x	x
O=C(CN1C(=O)CC(c2ccco2)Sc2ccccc21)Nc1ccc2c(c1)OCCO2 (stereo not drawn)	5	0	i	0	3	-3	x	x
SMILES	MT1-MMP act inh	KLK7 zymogen act	Neddyl block	SKN-1 inh	Tn7 DDE FP	DDE Tn6 FP inh	KLK7 act conf	EDANS-DABCYL int	others
CCN1C(=O)c2cccc3c(S(=O)(=O)NCCCN4CCOCC4)ccc1c23	6	51*	x	-19	4	2	44*	43*
COc1ccc(OC)c(/C=C/C(=O)Oc2ccc(C(C)=O)cc2)c1	-1	15*	x	22	3	-1	25*	32*
N=c1c(C(=O)NCc2ccc(F)cc2)cc2c(=O)n3ccccc3nc2n1CCCN1CCOCC1	3	5	x	12	4	-3	x	x
CC1=CSC2=NC(=O)/C(=C/c3cccc(OC(=O)c4ccco4)c3)C(=N)N12	3	1	i	1	1	6	x	x
Cc1ccc(NC(=O)CSCC(=O)OCc2cc(=O)oc3cc(O)ccc23)c(C)c1	-4	468*	x	-16	-2	7	288*	306*
CN(C)S(=O)(=O)c1cccc(-c2cn3cccnc3n2)c1	4	39*	x	6	-6	-2	57*	62*
CCC(C)(C)n1nnnc1CN(Cc1cc2cc(OC)ccc2[nH]c1=O)C1CCCC1	-7	2	i	5	-3	3	x	x
COc1ccc(C(CNS(=O)(=O)c2ccc(F)cc2)N2CCN(C)CC2)cc1 (stereo not drawn)	-7	0	i	6	-9	-6	x	x
Cc1cc(C)c2c(NC(=S)NC(=O)c3ccccc3)nn(C)c2n1	5	0	i	7	-6	-1	x	x
CC(=O)N=c1c(C#N)cc2c(=O)n3ccccc3nc2n1CCCOC(C)C	0	35*	x	-2	-1	4	-6	-2
O=C(CSc1nccc(=O)[nH]1)NC1CCCCCC1	1	61*	i	8	4	5	0	0
CCN(CC)CCNC(=O)c1cc2c(s1)-c1ccccc1SC2	-9	76*	x	-7	-8	4	57*	55*
Cc1nc2sc(C(=O)NCc3nccs3)c(N)c2c(C)c1Cl	x	84*	x	x	-3	-4	63*	68*
CC(C)N(C(=O)COC(=O)c1cc(Cl)cc(Cl)c1N)C(C)C	-2	0	x	9	2	-4	x	x
Cc1cc(-c2nc3ccccc3s2)ccc1N	-1	41*	x	32	-8	2	-14	-15

Bioassay records from PubChem.
